Test results: ChEMBL document CHEMBL1764953, “Discovery of orally active carboxylic acid derivatives of 2-phenyl-5-trifluoromethyloxazole-4-carboxamide as potent diacylglycerol acyltransferase-1 inhibitors for the potential treatment of obesity and diabetes” (J Med Chem, 2011)
Blank lines part the entries; values can stand above or below the compound they belong to.

How the values were obtained:
hERG [1] = target: T1, hERG (Homo sapiens, UniProt Q12809); assay: Inhibition of human ERG-mediated current expressed in CHO cells at 3 uM by patch clamp method; type: cell-based; conditions: CHO cells expressing human ERG
T1 sequence (Q12809 whole entry): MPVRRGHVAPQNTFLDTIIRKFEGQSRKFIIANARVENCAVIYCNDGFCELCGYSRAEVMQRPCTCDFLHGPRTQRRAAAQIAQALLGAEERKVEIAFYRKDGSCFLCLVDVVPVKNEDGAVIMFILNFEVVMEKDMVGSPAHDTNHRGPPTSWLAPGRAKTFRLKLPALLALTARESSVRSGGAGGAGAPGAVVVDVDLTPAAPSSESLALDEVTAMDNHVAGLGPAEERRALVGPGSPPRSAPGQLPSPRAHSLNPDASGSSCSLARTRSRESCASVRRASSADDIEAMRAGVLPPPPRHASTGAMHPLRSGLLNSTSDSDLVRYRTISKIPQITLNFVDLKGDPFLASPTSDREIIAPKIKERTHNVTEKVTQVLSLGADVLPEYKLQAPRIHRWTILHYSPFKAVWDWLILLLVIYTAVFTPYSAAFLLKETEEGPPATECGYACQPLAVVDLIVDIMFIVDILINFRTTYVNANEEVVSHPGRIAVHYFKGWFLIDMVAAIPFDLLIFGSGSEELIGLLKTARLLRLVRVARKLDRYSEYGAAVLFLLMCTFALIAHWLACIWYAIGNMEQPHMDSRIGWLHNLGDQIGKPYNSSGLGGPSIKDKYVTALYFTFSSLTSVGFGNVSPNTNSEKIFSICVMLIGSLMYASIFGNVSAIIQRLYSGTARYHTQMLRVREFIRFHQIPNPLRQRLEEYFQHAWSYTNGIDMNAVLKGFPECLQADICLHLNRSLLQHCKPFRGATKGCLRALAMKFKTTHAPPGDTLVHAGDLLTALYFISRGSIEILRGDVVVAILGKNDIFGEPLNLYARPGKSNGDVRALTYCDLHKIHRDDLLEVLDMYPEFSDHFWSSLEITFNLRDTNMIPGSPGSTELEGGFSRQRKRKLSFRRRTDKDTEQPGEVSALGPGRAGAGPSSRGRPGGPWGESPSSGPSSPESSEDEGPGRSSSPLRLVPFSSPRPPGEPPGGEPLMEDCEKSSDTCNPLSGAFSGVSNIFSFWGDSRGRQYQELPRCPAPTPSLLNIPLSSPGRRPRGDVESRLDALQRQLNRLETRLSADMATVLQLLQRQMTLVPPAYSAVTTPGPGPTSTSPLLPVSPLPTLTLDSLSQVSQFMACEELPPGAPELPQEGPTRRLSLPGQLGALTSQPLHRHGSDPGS
Outline: (§1)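 hERG-transfected CHO cells on automated whole-cell patch clamp at a holding potential of −80 mV; 1 s depolarizing pulse at 0.1 Hz; tail current measured at −40 mV. Sequence: 0.3% DMSO vehicle, three ascending log-interval concentrations up to 30 μM or the solubility limit, then 1 μM E-4031. At least 3 cells per compound; data normalized to vehicle and fitted with the Hill equation.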

hERG [2] = target: T1, hERG; assay: Inhibition of human ERG-mediated current expressed in CHO cells at 1 uM by patch clamp method; type: cell-based; conditions: CHO cells expressing human ERG; outline: as §1
[3] = Tmax in diet-induced obese mouse at 25 mg/kg administered as suspension; type: ADME, organism-based; parameters: dose 25 mg/kg; conditions: in vivo
[4] = Cmax in diet-induced obese mouse plasma at 25 mg/kg administered as suspension; type: ADME, organism-based; parameters: dose 25 mg/kg
[5] = target: T2, Diacylglycerol O-acyltransferase 1 (Homo sapiens, UniProt O75907); assay: Inhibition of human DGAT1 expressed in CHO-K1 cells after 1 hr using 14C palmitic acid
T2 sequence (O75907 whole entry): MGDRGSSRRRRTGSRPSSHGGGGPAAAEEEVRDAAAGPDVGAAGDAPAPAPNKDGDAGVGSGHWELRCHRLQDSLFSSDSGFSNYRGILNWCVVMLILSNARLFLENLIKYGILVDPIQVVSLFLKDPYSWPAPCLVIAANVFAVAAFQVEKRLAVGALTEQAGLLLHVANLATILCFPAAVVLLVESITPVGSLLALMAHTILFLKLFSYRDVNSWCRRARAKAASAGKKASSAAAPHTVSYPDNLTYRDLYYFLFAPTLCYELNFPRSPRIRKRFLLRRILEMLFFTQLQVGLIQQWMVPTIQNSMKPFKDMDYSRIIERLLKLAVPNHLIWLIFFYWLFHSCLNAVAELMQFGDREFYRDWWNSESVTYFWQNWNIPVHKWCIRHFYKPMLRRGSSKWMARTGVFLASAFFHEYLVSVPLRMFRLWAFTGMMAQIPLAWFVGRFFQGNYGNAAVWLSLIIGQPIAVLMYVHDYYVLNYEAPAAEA

[6] = Solubility of the compound at mp 217 degC; type: physicochemical
[7] = target: T2, Diacylglycerol O-acyltransferase 1; assay: Inhibition of human DGAT1 expressed in baculovirus infected insect cells after 1 hr using palmitoyl-1-14C-coenzyme A by phospholipid flashplate assay
hERG [8] = target: T1, hERG; assay: Inhibition of human ERG-mediated current expressed in CHO cells by patch clamp method; type: cell-based; conditions: CHO cells expressing human ERG; outline: as §1
hERG [9] = target: T1, hERG; assay: Inhibition of human ERG
[10] = Clearance in rat at 5 mg/kg, iv; type: ADME, organism-based; parameters: dose 5 mg/kg, route intravenous; conditions: in vivo
Rattus norvegicus = assay: Antiobesity activity in diet-induced obese rat assessed as reduction in body weight gain at 25 mg/kg, po qd; type: functional; parameters: scale not given: the % may be the effect or the level left
[11] = Oral bioavailability in rat at 5 mg/kg; type: ADME, organism-based; conditions: in vivo
Cavia porcellus = organism: Cavia porcellus; assay: Cardiotoxicity in guinea pig Langendorff heart model assessed as QT QT prolongation; type: toxicity
hERG [12] = target: T1, hERG; assay: Inhibition of human ERG-mediated current expressed in CHO cells at 30 uM by patch clamp method; type: cell-based; conditions: CHO cells expressing human ERG; outline: as §1

Compound: COC(=O)N1CCN(c2ccc(NC(=O)c3nc(-c4ccccc4)oc3C(F)(F)F)cc2)CC1
inhibition at 3 µM (hERG [1]): 16%

Compound: COCCN(C)c1ccc(NC(=O)c2nc(-c3ccccc3)oc2C(F)(F)F)cc1
inhibition at 1 µM (hERG [2]): 18%

Tmax [3]: 1 h
Cmax [4]: 76 ng/mL
Compound: O=C(Nc1ccc(C2CCN(C(=O)C3CC3)CC2)cc1)c1nc(-c2ccccc2)oc1C(F)(F)F
inhibition at 3 µM (hERG [1]): 13%

EC50 [5]: 25 µM
solubility [6]: < 1 µg/mL
IC50 [7]: 16 nM
Compound: O=C(Nc1ccc(N2CC(F)(F)C2)nc1)c1nc(-c2ccccc2)oc1C(F)(F)F
inhibition at 1 µM (hERG [2]): 17%

Compound: CCOC1CN(c2ccc(NC(=O)c3nc(-c4ccccc4)oc3C(F)(F)F)cn2)C1
IC20 (hERG [8]): 370 nM

Cmax [4]: < 10 ng/mL
Compound: COC(=O)N1CCC(c2ccc(NC(=O)c3nc(-c4ccccc4)oc3C(F)(F)F)cc2)CC1

clearance [10]: 13.5 mL/min/kg
bioavailability [11]: 77%
Compound: COCCN(C)c1ccc(NC(=O)c2nc(-c3ccccc3)oc2C(F)(F)F)cn1
IC20 (hERG [9]): 200 nM
IC20 (hERG [8]): 200 nM
Activity (Rattus norvegicus): 4.3%
Activity (Cavia porcellus): Toxic

Compound: COC(=O)N1CCN(c2ccc(NC(=O)c3nc(-c4ccccc4)oc3C(F)(F)F)cn2)CC1
IC20 (hERG [8]): 1940 nM

Compound: O=C(Nc1ccc(N2CCN(C(=O)[C@H]3CC[C@@H](C(=O)O)CC3)CC2)cc1)c1nc(-c2ccccc2)oc1C(F)(F)F
IC20 (hERG [8]): > 10000 nM

Compound: O=C(Nc1ccc(C2CCN(C(=O)C3CC3)CC2)nc1)c1nc(-c2ccccc2)oc1C(F)(F)F
IC20 (hERG [8]): 1730 nM

Compound: O=C(Nc1ccc(N2CCN(C(=O)C3CC3)CC2)cc1)c1nc(-c2ccccc2)oc1C(F)(F)F
inhibition at 3 µM (hERG [1]): 35%

Compound: COC(=O)N1CCN(c2ncc(NC(=O)c3nc(-c4ccccc4)oc3C(F)(F)F)cn2)CC1
inhibition at 1 µM (hERG [2]): 28%

Compound: COC(=O)N1CCC(c2ccc(NC(=O)c3nc(-c4ccccc4)oc3C(F)(F)F)cn2)CC1
inhibition at 1 µM (hERG [2]): 16%

Compound: O=C(Nc1cnc(N2CC[C@H](O)C2)nc1)c1nc(-c2ccccc2)oc1C(F)(F)F
IC20 (hERG [8]): 10000 nM

Compound: COCCN(C)c1ccc(NC(=O)c2nc(C)oc2C(F)(F)F)cn1
inhibition at 30 µM (hERG [12]): 37%

Compound: CCOC(=O)N1CCN(c2ccc(NC(=O)c3nc(-c4ccccc4)oc3C(F)(F)F)cn2)CC1
IC20 (hERG [8]): 800 nM

EC50 [5]: 0.22 µM
IC50 [7]: 82 nM
Compound: O=C(Nc1ccc(C2CCN(C(=O)[C@H]3CC[C@@H](C(=O)O)CC3)CC2)cc1)c1nc(-c2ccccc2)oc1C(F)(F)F
inhibition at 3 µM (hERG [1]): 21%

Compound: O=C(O)COC1CN(c2ccc(NC(=O)c3nc(-c4ccccc4)oc3C(F)(F)F)cn2)C1
inhibition at 30 µM (hERG [12]): 12%

Compound: O=C(Nc1ccc(N2CCN(C(=O)[C@H]3CC[C@H](C(=O)O)CC3)CC2)cc1)c1nc(-c2ccccc2)oc1C(F)(F)F
inhibition at 1 µM (hERG [2]): 5%

Compound: O=C(Nc1ccc(N2CCN(C(=O)C3CC3)CC2)nc1)c1nc(-c2ccccc2)oc1C(F)(F)F
IC20 (hERG [8]): 180 nM

Compound: COCCN(C)c1ncc(NC(=O)c2nc(-c3ccccc3)oc2C(F)(F)F)cn1
IC20 (hERG [8]): 1500 nM

Compound: COCCN(C)c1ccc(N(C)C(=O)c2nc(-c3ccccc3)oc2C(F)(F)F)cn1
inhibition at 30 µM (hERG [12]): 34%
